This note sets out measurements from ChEMBL document CHEMBL1777724, “Discovery, design and synthesis of the first reported potent and selective sphingosine-1-phosphate 4 (S1P4) receptor antagonists” (Bioorg Med Chem Lett, 2011).

The term inhibition denotes the relative decrease from the control value, in per cent. By IC50 is commonly meant the concentration that inhibits the measured activity by half.

In assay [1] the target is T1, Sphingosine 1-phosphate receptor 1 (Homo sapiens, UniProt P21453). As to the kind of experiment: Inhibition of S1P1 receptor at 25 uM. The gist of the method:
(§1)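 Selectivity counter-screen reported as percentage of inhibition at a single 25 μM concentration, given as the mean of n = 3 determinations.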

For assay [2], the target named is T2, Sphingosine 1-phosphate receptor 5 (Homo sapiens, UniProt Q9H228). Put plainly: Inhibition of S1P5 receptor at 25 uM. The procedure, abridged:
as §1

The target in assay [3] is Sphingosine 1-phosphate receptor 3 (Homo sapiens, UniProt Q99500). As to the kind of experiment: Inhibition of S1P3 receptor at 25 uM. The procedure, abridged:
as §1

Assay [4] has as its target T3, Sphingosine 1-phosphate receptor 2 (Homo sapiens, UniProt O95136). As to the kind of experiment: Inhibition of S1P2 receptor.
Assay [5] addresses T4, Sphingosine 1-phosphate receptor 4 (Homo sapiens, UniProt O95977).
T4 sequence (O95977 whole entry): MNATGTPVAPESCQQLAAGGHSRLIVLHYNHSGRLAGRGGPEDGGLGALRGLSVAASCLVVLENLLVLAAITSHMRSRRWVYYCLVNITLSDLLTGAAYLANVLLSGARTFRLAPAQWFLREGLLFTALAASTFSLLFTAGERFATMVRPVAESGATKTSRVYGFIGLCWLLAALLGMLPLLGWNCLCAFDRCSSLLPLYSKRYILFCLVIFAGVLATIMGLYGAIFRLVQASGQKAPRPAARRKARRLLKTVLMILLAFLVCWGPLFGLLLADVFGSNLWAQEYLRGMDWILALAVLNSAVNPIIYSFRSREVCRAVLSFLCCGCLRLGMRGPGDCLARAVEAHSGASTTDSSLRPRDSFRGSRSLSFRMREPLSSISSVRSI
As to the kind of experiment: Antagonist activity at S1P4 receptor in human U2OS cells expressing EDG6-linked GAL4-VP16 transcription factor via TEV protease site/beta-arrestin/TEV protease fusion protein and beta-lactamase reporter gene assessed as beta-lactamase expression by FRET assay. Format: functional, cell-based. The gist of the method:
(§2)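 Cells co-express a beta-arrestin/TEV protease fusion protein and a beta-lactamase reporter gene under a UAS response element. Reporter expression was read as FRET of a cleavable, fluorogenic, cell-permeable beta-lactamase substrate. Compounds were tested at concentrations up to 25 μM. IC50 values are the mean of n = 3 determinations.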
For orientation: A reporter such as luciferase makes a cellular process visible.

Assay [6] deals with T5, Sphingosine 1-phosphate receptor 4 (Homo sapiens) (UniProt O95977).
T5 sequence (whole entry): T4 sequence (O95977 whole entry)
Put plainly: Antagonist activity at S1P4 receptor in human U2OS cells expressing EDG6-linked GAL4-VP16 transcription factor via TEV protease site/beta-arrestin/TEV protease fusion protein and beta-lactamase reporter gene assessed as beta-lactamase expression up to 25 uM by FRET assay. Type of assay: functional, cell-based. The gist of the method:
as §2

The target of assay [7] is T1, Sphingosine 1-phosphate receptor 1. As to the kind of experiment: Inhibition of S1P1 receptor.
The target in assay [8] is T3, Sphingosine 1-phosphate receptor 2. Put plainly: Inhibition of S1P2 receptor at 25 uM. The procedure, abridged: as §1
For assay [9], the target named is T2, Sphingosine 1-phosphate receptor 5. Put plainly: Inhibition of S1P5 receptor.

Each structure is given as a SMILES string. Activity calls are given as the source filed them. The rule behind the calls is not given here.

T1 sequence (P21453 whole entry): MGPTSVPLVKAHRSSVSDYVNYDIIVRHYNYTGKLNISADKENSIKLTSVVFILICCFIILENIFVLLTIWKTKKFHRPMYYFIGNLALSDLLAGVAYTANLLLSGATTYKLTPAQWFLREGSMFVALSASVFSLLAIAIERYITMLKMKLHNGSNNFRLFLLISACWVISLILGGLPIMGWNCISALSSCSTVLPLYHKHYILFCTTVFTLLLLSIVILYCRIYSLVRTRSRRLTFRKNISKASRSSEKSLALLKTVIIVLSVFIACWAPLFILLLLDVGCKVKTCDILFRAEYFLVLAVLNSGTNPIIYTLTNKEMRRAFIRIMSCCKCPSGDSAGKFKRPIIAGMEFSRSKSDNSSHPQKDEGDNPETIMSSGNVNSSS
T3 sequence (O95136 whole entry): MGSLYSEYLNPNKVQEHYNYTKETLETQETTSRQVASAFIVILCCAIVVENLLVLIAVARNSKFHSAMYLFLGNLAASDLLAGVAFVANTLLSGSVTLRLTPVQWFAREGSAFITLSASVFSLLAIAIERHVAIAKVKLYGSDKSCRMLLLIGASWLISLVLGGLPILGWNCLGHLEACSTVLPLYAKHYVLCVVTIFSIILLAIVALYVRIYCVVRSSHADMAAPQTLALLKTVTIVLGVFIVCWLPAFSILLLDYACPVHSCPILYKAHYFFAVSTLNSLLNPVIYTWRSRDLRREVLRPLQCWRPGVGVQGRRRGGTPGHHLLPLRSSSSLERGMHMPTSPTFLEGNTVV
Chain of Sphingosine 1-phosphate receptor 3 (Q99500 whole entry): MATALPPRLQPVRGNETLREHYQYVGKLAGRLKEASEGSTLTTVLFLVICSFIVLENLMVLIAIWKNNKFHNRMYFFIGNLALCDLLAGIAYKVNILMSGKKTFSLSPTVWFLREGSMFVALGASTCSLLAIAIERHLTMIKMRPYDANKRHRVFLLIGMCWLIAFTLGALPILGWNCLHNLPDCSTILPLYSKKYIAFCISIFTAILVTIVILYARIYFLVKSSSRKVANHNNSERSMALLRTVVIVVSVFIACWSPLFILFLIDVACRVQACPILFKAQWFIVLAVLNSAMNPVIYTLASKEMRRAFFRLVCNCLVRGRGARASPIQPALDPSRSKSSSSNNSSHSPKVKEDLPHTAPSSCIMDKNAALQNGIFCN
T2 sequence (Q9H228 whole entry): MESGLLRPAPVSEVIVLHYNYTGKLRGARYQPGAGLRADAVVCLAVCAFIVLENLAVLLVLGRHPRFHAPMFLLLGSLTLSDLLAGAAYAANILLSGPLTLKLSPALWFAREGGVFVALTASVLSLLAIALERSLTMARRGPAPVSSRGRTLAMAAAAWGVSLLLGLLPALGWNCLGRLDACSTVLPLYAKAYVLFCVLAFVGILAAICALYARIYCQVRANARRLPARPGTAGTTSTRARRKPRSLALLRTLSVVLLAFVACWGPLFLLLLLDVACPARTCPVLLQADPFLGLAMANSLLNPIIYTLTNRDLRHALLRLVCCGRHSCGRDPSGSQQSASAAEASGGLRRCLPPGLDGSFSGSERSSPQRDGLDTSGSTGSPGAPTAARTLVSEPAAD

With `Cc1ccsc1-c1ccc(C(=O)Nc2c(C)cccc2C)o1`, the values for the inhibition in [1], in assay [2] and in assay [3] were 95%, 40% and 20%, respectively. Besides, the IC50 in assay [4] came to 2600 nM; in assay [5], 93 nM.
For the compound `Cc1cccc(C)c1N(C)C(=O)c1ccc(-c2cc(O)ccc2O)o1`, the inhibition result in assay [6] was “inactive”.
For `Cc1ccc(C)c(-c2ccc(C(=O)Nc3c(C)cccc3C)o2)c1`, the IC50 in assay [5] turned out to be 64 nM.
Turning to `Cc1cc(CN)cc(C)c1NC(=O)c1ccc(-c2cc(Cl)ccc2Cl)o1`, the inhibition in assay [2] worked out at 90%; in assay [3], 95%; in assay [8], 90%. For the same compound, the IC50 turned out to be 6400 nM in assay [7], 3900 nM in assay [4], 25 nM in assay [5] and 5500 nM in [9].
Turning to `Cc1cccc(Cl)c1NC(=O)c1ccc(-c2cc(Cl)ccc2Cl)o1`, the IC50 in [5] is 169 nM.
On the same count and under the same terms, the result for `CC(=O)OCc1cc(C)c(NC(=O)c2ccc(-c3cc(Cl)ccc3Cl)o2)c(C)c1` reads 34 nM; that for `Cc1cccc(C)c1N(C)C(=O)c1ccc(-c2ccco2)o1`, 130 nM.
On the same count and under the same terms, the figure for `Cc1ccc(S(C)(=O)=O)c(C)c1NC(=O)c1ccc(-c2cc(Cl)ccc2Cl)o1` is 302 nM; for `Cc1cc(C)c(NC(=O)c2ccc(-c3cc(Cl)ccc3Cl)o2)c(C)c1` it is 63 nM.
On the same count and under the same terms, the figure for `Cc1cccc(C)c1NC(=O)c1ccc(-c2cccs2)o1` is 118 nM; for `Cc1cc(C)c(N(C)C(=O)c2ccc(-c3cc(Cl)ccc3Cl)o2)c(C)c1` it is 8100 nM.
Regarding `Cc1cccc(C)c1NC(=O)c1ccc(-c2ccc(Cl)s2)o1`, in [5], the 50% inhibitory concentration (IC50) worked out at 515 nM.
Turning to `O=C(Nc1c(F)cccc1F)c1ccc(-c2cc(Cl)ccc2Cl)o1`, the IC50 in assay [5] amounted to 6400 nM.
Still for that read-out and setting: the figure for `COc1ccc(NC(=O)c2ccc(-c3cc(Cl)ccc3Cl)o2)c(C)c1` is 589 nM; for `Cc1cccc(C)c1NC(=O)c1ccc(-c2ccc(Cl)cc2Cl)o1` it is 2000 nM; for `Cc1cccc(CO)c1NC(=O)c1ccc(-c2cc(Cl)ccc2Cl)o1` it is 573 nM.
As to `Cc1ccsc1-c1ccc(C(=O)Nc2c(C)cc(CO)cc2C)o1`, the inhibition in [1] was 80%; in assay [8] it was 90%. For the same compound, the inhibition result in assay [2] and in assay [3] was “inactive” in each case. The IC50 in assay [5] worked out at 34 nM.
For `Cc1cccc(C)c1N(C)C(=O)c1ccc(-c2ccccc2Cl)o1`, the half-inhibitory concentration (IC50) in [5] was determined as 269 nM.
For `COc1ccc(OC)c(-c2ccc(C(=O)N(C)c3c(C)cccc3C)o2)c1`, in [5], the IC50 is 513 nM.
Take `Cc1cc(CO)cc(C)c1NC(=O)c1ccc(-c2cc(Cl)ccc2Cl)o1`: the inhibition in [1] worked out at 45%; in assay [2] it was 40%; in [3], 60%; in assay [8], 85%. The IC50 in assay [4] was found to be 3000 nM; in [5] it was 21 nM.
On to `Cc1ccc(C)c(NC(=O)c2ccc(-c3cc(Cl)ccc3Cl)o2)c1`, for which the half-maximal inhibitory concentration (IC50) in [5] was determined as 165 nM.
On the same count and under the same terms, the figure for `CC(=O)NCc1cc(C)c(NC(=O)c2ccc(-c3cc(Cl)ccc3Cl)o2)c(C)c1` is 94 nM.
On to `Cc1cc(OCCO)cc(C)c1NC(=O)c1ccc(-c2cc(Cl)ccc2Cl)o1`, for which the inhibition in assay [1] is 35%; in assay [2], 60%; in assay [3], 70%; in [8], 90%. For the same compound, the IC50 in [4] was found to be 2400 nM; in [5] it was 44 nM.
Take `Cc1cc(CN(C)C)cc(C)c1NC(=O)c1ccc(-c2cc(Cl)ccc2Cl)o1`: the IC50 in assay [5] was found to be 348 nM.
Regarding `Cc1cccc(C)c1NC(=O)c1ccc(-c2c(C)cccc2C)o1`, in assay [6], the inhibition result is “inactive”.
`COc1ccc(C)c(NC(=O)c2ccc(-c3cc(Cl)ccc3Cl)o2)c1`: the IC50 in [5] was 931 nM.
In the case of `COc1cccc(C)c1NC(=O)c1ccc(-c2cc(Cl)ccc2Cl)o1`, in assay [5], the concentration for half-maximal inhibition (IC50) came to 163 nM.
With `CCc1cccc(CC)c1NC(=O)c1ccc(-c2cc(Cl)ccc2Cl)o1`, the inhibition result in assay [1], in assay [2], in assay [3] and in [8] was “inactive” each time. In assay [5], the IC50 turned out to be 89 nM.
Consider `Cc1cccc(C)c1NC(=O)c1ccc(-c2cccc(Cl)c2)o1`, for which the IC50 in assay [5] is 497 nM.
Still for that read-out and setting: the figure for `Cc1cccc(C)c1NC(=O)c1ccc(-c2cc(F)ccc2F)o1` is 308 nM.
In the case of `CCc1cccc(C)c1NC(=O)c1ccc(-c2cc(Cl)ccc2Cl)o1`, the inhibition entry in [1] is “inactive”. The inhibition in [2] came to 50%; in [3], 55%; in [8] it was 50%. Further, in assay [5], the IC50 came to 41 nM.
With `Cc1cccc(C)c1NC(=O)c1ccc(-c2ccsc2)o1`, the IC50 in assay [5] amounted to 448 nM.
Take `COc1cc(C)c(NC(=O)c2ccc(-c3cc(Cl)ccc3Cl)o2)c(C)c1`: the inhibition turned out to be 20% in assay [1], 40% in assay [2], 30% in [3] and 70% in assay [8]. The IC50 in assay [4] stood at 2800 nM; in assay [5] it was 80 nM.
As for `Cc1cc(-c2ccccc2)cc(C)c1NC(=O)c1ccc(-c2cc(Cl)ccc2Cl)o1`, the concentration for half-maximal inhibition (IC50) in assay [5] was 115 nM.
`Cc1cc(OCC(N)=O)cc(C)c1NC(=O)c1ccc(-c2cc(Cl)ccc2Cl)o1`: the 50% inhibitory concentration (IC50) in [5] worked out at 52 nM.
With `Cc1ccsc1-c1ccc(C(=O)Nc2c(C)cc(O)cc2C)o1`, the inhibition stood at 75% in assay [1], 10% in assay [3] and 80% in assay [8]. Moreover, the inhibition entry in [2] was “inactive”. The IC50 in [5] was 46 nM.
In the case of `Cc1ccc2ccccc2c1NC(=O)c1ccc(-c2cc(Cl)ccc2Cl)o1`, the IC50 in [5] came out at 253 nM.
In the case of `Cc1cccc(C)c1NC(=O)c1ccc(-c2cc(C(F)(F)F)ccc2C(F)(F)F)o1`, the inhibition entry in assay [6] was “inactive”.
Regarding `Cc1cccc(C)c1NC(=O)c1ccc(-c2ccccc2)o1`, in [5], the IC50 was 575 nM.
`O=C(c1ccc(-c2cc(Cl)ccc2Cl)o1)N1CCc2ccccc21`: the inhibition entry in [6] is “inactive”.
In the case of `Cc1cc(O)cc(C)c1NC(=O)c1ccc(-c2cc(Cl)ccc2Cl)o1`, the IC50 in assay [7] turned out to be 5300 nM; in assay [4], 2800 nM; in [5] it was 58 nM; in [9], 3000 nM. In [8], the inhibition stood at 90%.
Consider `Cc1cccc(C)c1NC(=O)c1ccc(-c2cc(Cl)ccc2Cl)o1`, for which the half-inhibitory concentration (IC50) in [5] came to 78 nM; in assay [9], 14000 nM.
For the compound `COc1cccc(OC)c1NC(=O)c1ccc(-c2cc(Cl)ccc2Cl)o1`, the IC50 in assay [5] worked out at 417 nM.
On the same count and under the same terms, the result for `CC(C)c1cccc(C(C)C)c1NC(=O)c1ccc(-c2cc(Cl)ccc2Cl)o1` reads 105 nM; that for `Cc1cscc1-c1ccc(C(=O)Nc2c(C)cccc2C)o1`, 286 nM.
